The source made the active and inactive calls. The calls are words filed in the database; no cut-off is given here.

These results are taken from ChEMBL document CHEMBL4706750, “Design and Catalyzed Activation of Mycophenolic Acid Prodrugs” (ACS Med Chem Lett, 2021).

Data set [1] addresses Inosine-5'-monophosphate dehydrogenase 2 (Homo sapiens) (UniProt P12268). As to the kind of experiment: Inhibition of IMPDH2 (unknown origin) assessed by conversion of NAD+ to NADH preincubated for 30 mins followed by addition of inosine-5'- monophosphate substrate and NAD at 10 uM measured by plate reader method. The procedure, abridged: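 IMPDH2 enzyme exposed to test compounds, then stimulated with inosine-5′-monophosphate and NAD+. NADH formation followed by absorbance at 340 nm. Single test concentration of 10 μM.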

Data set [2] is described as follows: Toxicity in mouse MIN6 cells assessed by dehydrogenase activity measured after 48 hrs by CCK-8 assay. In kind it is cell-based. The method, boiled down:
(§1)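 Cells cultured with compound for 48 h, then dehydrogenase activity read by colorimetric CCK-8 assay. EC50 derived from the concentration series. Cells were primary human hepatocytes or the MIN6 pancreatic β-cell line, as the line states.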

Data set [3] in a line: Toxicity in human hepatocytes assessed by dehydrogenase activity measured after 48 hrs by CCK-8 assay. In kind it is cell-based, Hepatocyte. The method, boiled down:
as §1

Data set [4] is described as follows: Stability of compound in PBS at pH 7.4 and 37 degree C measured by HPLC method. To be noted: buffer. In kind it is physicochemical. The method, boiled down: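 Compound incubated at 37 °C in PBS (pH 7.4, 5% DMSO) with no catalyst. Remaining compound followed over time.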
Data set [5] can be described thus: Prodrug conversion in PBS buffer assessed as mycophenolic acid formation in presence of nitroreductase and NADH. In kind it is ADME. The method, boiled down:
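Prodrug incubated at 37 °C in PBS (pH 7.4, 5% DMSO) with nitroreductase conjugated to 30 μm amino-terminated polystyrene beads by reductive amination, plus NADH. Release of mycophenolic acid followed over time.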

Inosine-5'-monophosphate dehydrogenase 2 (Homo sapiens), sequence (P12268 2-514 limits assumed): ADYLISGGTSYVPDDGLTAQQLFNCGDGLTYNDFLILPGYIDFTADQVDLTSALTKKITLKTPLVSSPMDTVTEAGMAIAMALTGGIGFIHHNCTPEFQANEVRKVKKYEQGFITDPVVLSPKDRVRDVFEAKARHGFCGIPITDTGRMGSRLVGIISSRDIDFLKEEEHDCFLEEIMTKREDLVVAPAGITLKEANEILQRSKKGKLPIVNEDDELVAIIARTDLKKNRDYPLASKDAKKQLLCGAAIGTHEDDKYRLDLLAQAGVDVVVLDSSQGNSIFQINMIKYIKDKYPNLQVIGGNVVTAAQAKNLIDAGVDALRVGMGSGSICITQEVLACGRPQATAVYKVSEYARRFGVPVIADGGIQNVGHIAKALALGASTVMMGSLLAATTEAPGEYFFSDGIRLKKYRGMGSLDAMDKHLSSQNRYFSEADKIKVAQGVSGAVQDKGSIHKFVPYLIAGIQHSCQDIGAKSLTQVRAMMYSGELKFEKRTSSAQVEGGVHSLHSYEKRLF

For the compound `COc1c(C)c2c(c(O)c1C/C=C(\C)CCC(=O)O)C(=O)OC2` [MYCOPHENOLIC ACID], the inhibition entry in data set [1] is “Active”. Moreover, the concentration for a half-maximal effect (EC50) at 48 h in data set [2] was found to be 0.6 µM; in data set [3], 5.9 µM.
Turning to `C#CCOc1c(C/C=C(\C)CCC(=O)O)c(OC)c(C)c2c1C(=O)OC2`, the inhibition result in data set [1] was “inactive”. A half-maximal response in data set [3] (EC50 at 48 h) required 20.1 µM. The Stabilty result in data set [4] was “Stable”.
As to `COc1c(C)c2c(c(OCc3ccc([N+](=O)[O-])cc3)c1C/C=C(\C)CCC(=O)OCc1ccc([N+](=O)[O-])cc1)C(=O)OC2`, the inhibition entry in data set [1] was “inactive”. The compound also came in with an EC50 at 48 h in data set [3] of 8.3 µM.
For `COc1c(C)c2c(c(OCc3ccc([N+](=O)[O-])cc3)c1C/C=C(\C)CCC(=O)O)C(=O)OC2`, the inhibition entry in data set [1] is “inactive”. Also, the EC50 at 48 h in data set [2] came out at 24 µM; in data set [3] it was 14.4 µM. In data set [4], the Stabilty entry was “Stable”. For the same compound, the Drug metabolism entry in data set [5] was “Metabolite_Detected”.
In the case of `C#CCOC(=O)CC/C(C)=C/Cc1c(OC)c(C)c2c(c1OCC#C)C(=O)OC2`, the inhibition entry in data set [1] was “inactive”. For the same compound, in data set [3], it took 6.7 µM to reach a half-maximal effect (EC50 at 48 h).
